Data from ChEMBL document CHEMBL4689842, “EUbOPEN Chemogenomics Library wave 1” (2021).

System: HEK-293T
Assay: Multiplex assay against HEK293T;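 as to Population Tubulin-Different-Phenotype (%): share of the cells with healthy nuclei that show this phenotype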
Format: toxicity, cell-based
Settings: human
Summary of the method: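 Compound was added to live cells that had been stained at seeding with Hoechst33342, BioTracker Green Microtubule Cytoskeleton Dye, MitoTracker Red and Annexin V Alexa Fluor 680, and imaging followed on a CQ1 microscope at 37°C and 5% CO2. CellPathfinder machine-learning gating divided cells into Hoechst high-intensity objects or normal cells, normal cells into healthy, pyknosed or fragmented nuclei, and pyknosed cells into mitotic or apoptotic. Tubulin, mitochondrial-mass and membrane-permeability phenotypes are per cents of healthy-nucleus cells.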

[1] = 12 h, 1 µM, compound concentration 1 uM, replicate 1
[2] = 12 h, 1 µM, compound concentration 1 uM, replicate 2
[3] = 12 h, 10 µM, compound concentration 10 uM, replicate 1
[4] = 12 h, 10 µM, compound concentration 10 uM, replicate 2
[5] = 24 h, 1 µM, compound concentration 1 uM, replicate 1
[6] = 24 h, 1 µM, compound concentration 1 uM, replicate 2
[7] = 24 h, 10 µM, compound concentration 10 uM, replicate 1
[8] = 24 h, 10 µM, compound concentration 10 uM, replicate 2
[9] = 48 h, 1 µM, compound concentration 1 uM, replicate 1
[10] = 48 h, 1 µM, compound concentration 1 uM, replicate 2
[11] = 48 h, 10 µM, compound concentration 10 uM, replicate 1
[12] = 48 h, 10 µM, compound concentration 10 uM, replicate 2

Q: For `CN1CCN(CCOc2cc(OC3CCOCC3)c3c(Nc4c(Cl)ccc5c4OCO5)ncnc3c2)CC1` [SARACATINIB], which “Population Apoptotic (%)” value [1] is on record?
A: The value was 51%.

Q: What about the “Population Fragmented Nuclei (%)” value [1] of the same molecule?
A: The value was 11%.

Q: And the “Population Healthy Nuclei (%)” value [1]?
A: The value was 29%.

Q: What about the “Population Hoechst High Intensity Objects (%)” value [1] of the same molecule?
A: Its value is 15%.

Q: And the “Population Membrane Permeable-Phenotype (%)” value [1]?
A: Its value is 2%.

Q: What about the “Population Mitochondria Different-Phenotype (%)” value [1] of the same molecule?
A: The value was 89%.

Q: And the “Population Mitotic Cells (%)” value [1]?
A: Its value is 48%.

Q: And the “Population Normal (%)” value [1]?
A: Its value is 84%.

Q: What about the “Population Pyknosed Nuclei (%)” value [1] of the same molecule?
A: The value was 58%.

Q: And the “Population Tubulin-Different-Phenotype (%)” value [1]?
A: The value was 82%.

Q: And the “Total Cell Count” value [1]?
A: The value was 345.

Q: And the “Population Apoptotic (%)” value [2]?
A: Its value is 22%.

Q: What about the “Population Fragmented Nuclei (%)” value [2] of the same molecule?
A: The value was 4%.

Q: What about the “Population Healthy Nuclei (%)” value [2] of the same molecule?
A: Its value is 31%.

Q: And the “Population Hoechst High Intensity Objects (%)” value [2]?
A: The value was 8%.

Q: And the “Population Membrane Permeable-Phenotype (%)” value [2]?
A: The value was 3%.

Q: And the “Population Mitochondria Different-Phenotype (%)” value [2]?
A: The value was 71%.

Q: What about the “Population Mitotic Cells (%)” value [2] of the same molecule?
A: Its value is 77%.

Q: And the “Population Normal (%)” value [2]?
A: The value was 91%.

Q: And the “Population Pyknosed Nuclei (%)” value [2]?
A: The value was 63%.

Q: And the “Population Tubulin-Different-Phenotype (%)” value [2]?
A: The value was 58%.

Q: And the “Population Apoptotic (%)” value [3]?
A: Its value is 72%.

Q: And the “Population Fragmented Nuclei (%)” value [3]?
A: The value was 15%.

Q: And the “Population Healthy Nuclei (%)” value [3]?
A: Its value is 21%.

Q: And the “Population Hoechst High Intensity Objects (%)” value [3]?
A: Its value is 17%.

Q: What about the “Population Membrane Permeable-Phenotype (%)” value [3] of the same molecule?
A: The value was 15%.

Q: What about the “Population Mitochondria Different-Phenotype (%)” value [3] of the same molecule?
A: The value was 94%.

Q: And the “Population Mitotic Cells (%)” value [3]?
A: Its value is 27%.

Q: And the “Population Normal (%)” value [3]?
A: Its value is 82%.

Q: What about the “Population Pyknosed Nuclei (%)” value [3] of the same molecule?
A: Its value is 63%.

Q: And the “Population Tubulin-Different-Phenotype (%)” value [3]?
A: The value was 89%.

Q: What about the “Total Cell Count” value [3] of the same molecule?
A: Its value is 223.

Q: And the “Population Apoptotic (%)” value [4]?
A: The value was 82%.

Q: What about the “Population Fragmented Nuclei (%)” value [4] of the same molecule?
A: The value was 6%.

Q: What about the “Population Healthy Nuclei (%)” value [4] of the same molecule?
A: Its value is 22%.

Q: What about the “Population Hoechst High Intensity Objects (%)” value [4] of the same molecule?
A: The value was 7%.

Q: What about the “Population Membrane Permeable-Phenotype (%)” value [4] of the same molecule?
A: The value was 2%.

Q: What about the “Population Mitochondria Different-Phenotype (%)” value [4] of the same molecule?
A: The value was 100%.

Q: What about the “Population Mitotic Cells (%)” value [4] of the same molecule?
A: Its value is 17%.

Q: And the “Population Normal (%)” value [4]?
A: The value was 92%.

Q: What about the “Population Pyknosed Nuclei (%)” value [4] of the same molecule?
A: Its value is 71%.

Q: And the “Population Tubulin-Different-Phenotype (%)” value [4]?
A: Its value is 100%.

Q: What about the “Total Cell Count” value [4] of the same molecule?
A: The value was 190.

Q: And the “Population Apoptotic (%)” value [5]?
A: The value was 54%.

Q: And the “Population Fragmented Nuclei (%)” value [5]?
A: Its value is 11%.

Q: What about the “Population Healthy Nuclei (%)” value [5] of the same molecule?
A: Its value is 36%.

Q: And the “Population Hoechst High Intensity Objects (%)” value [5]?
A: Its value is 13%.

Q: And the “Population Membrane Permeable-Phenotype (%)” value [5]?
A: Its value is 3%.

Q: And the “Population Mitochondria Different-Phenotype (%)” value [5]?
A: The value was 87%.

Q: And the “Population Mitotic Cells (%)” value [5]?
A: Its value is 45%.

Q: What about the “Population Normal (%)” value [5] of the same molecule?
A: Its value is 86%.

Q: What about the “Population Pyknosed Nuclei (%)” value [5] of the same molecule?
A: The value was 52%.

Q: What about the “Population Tubulin-Different-Phenotype (%)” value [5] of the same molecule?
A: The value was 65%.

Q: What about the “Total Cell Count” value [5] of the same molecule?
A: Its value is 382.

Q: What about the “Population Apoptotic (%)” value [6] of the same molecule?
A: The value was 28%.

Q: What about the “Population Fragmented Nuclei (%)” value [6] of the same molecule?
A: The value was 4%.

Q: What about the “Population Healthy Nuclei (%)” value [6] of the same molecule?
A: The value was 39%.

Q: What about the “Population Hoechst High Intensity Objects (%)” value [6] of the same molecule?
A: Its value is 5%.

Q: And the “Population Membrane Permeable-Phenotype (%)” value [6]?
A: Its value is 1%.

Q: What about the “Population Mitochondria Different-Phenotype (%)” value [6] of the same molecule?
A: The value was 58%.

Q: What about the “Population Mitotic Cells (%)” value [6] of the same molecule?
A: Its value is 71%.

Q: And the “Population Normal (%)” value [6]?
A: The value was 94%.

Q: And the “Population Pyknosed Nuclei (%)” value [6]?
A: Its value is 55%.

Q: What about the “Population Tubulin-Different-Phenotype (%)” value [6] of the same molecule?
A: The value was 66%.

Q: What about the “Total Cell Count” value [6] of the same molecule?
A: The value was 217.

Q: And the “Population Apoptotic (%)” value [7]?
A: Its value is 80%.

Q: And the “Population Fragmented Nuclei (%)” value [7]?
A: Its value is 12%.

Q: What about the “Population Healthy Nuclei (%)” value [7] of the same molecule?
A: Its value is 15%.

Q: And the “Population Hoechst High Intensity Objects (%)” value [7]?
A: Its value is 23%.

Q: And the “Population Membrane Permeable-Phenotype (%)” value [7]?
A: Its value is 0%.

Q: What about the “Population Mitochondria Different-Phenotype (%)” value [7] of the same molecule?
A: The value was 100%.

Q: What about the “Population Mitotic Cells (%)” value [7] of the same molecule?
A: The value was 19%.

Q: And the “Population Normal (%)” value [7]?
A: The value was 76%.

Q: What about the “Population Pyknosed Nuclei (%)” value [7] of the same molecule?
A: Its value is 71%.

Q: And the “Population Tubulin-Different-Phenotype (%)” value [7]?
A: The value was 90%.

Q: And the “Total Cell Count” value [7]?
A: The value was 248.

Q: What about the “Population Apoptotic (%)” value [8] of the same molecule?
A: Its value is 88%.

Q: What about the “Population Fragmented Nuclei (%)” value [8] of the same molecule?
A: Its value is 5%.

Q: And the “Population Healthy Nuclei (%)” value [8]?
A: The value was 25%.

Q: What about the “Population Hoechst High Intensity Objects (%)” value [8] of the same molecule?
A: Its value is 5%.

Q: And the “Population Membrane Permeable-Phenotype (%)” value [8]?
A: The value was 6%.

Q: And the “Population Mitochondria Different-Phenotype (%)” value [8]?
A: The value was 95%.

Q: And the “Population Mitotic Cells (%)” value [8]?
A: The value was 11%.

Q: What about the “Population Normal (%)” value [8] of the same molecule?
A: The value was 94%.

Q: And the “Population Pyknosed Nuclei (%)” value [8]?
A: Its value is 69%.

Q: And the “Population Tubulin-Different-Phenotype (%)” value [8]?
A: The value was 85%.

Q: And the “Total Cell Count” value [8]?
A: Its value is 208.

Q: And the “Population Apoptotic (%)” value [9]?
A: The value was 51%.

Q: What about the “Population Fragmented Nuclei (%)” value [9] of the same molecule?
A: Its value is 16%.

Q: What about the “Population Healthy Nuclei (%)” value [9] of the same molecule?
A: The value was 47%.

Q: What about the “Population Hoechst High Intensity Objects (%)” value [9] of the same molecule?
A: The value was 18%.

Q: What about the “Population Membrane Permeable-Phenotype (%)” value [9] of the same molecule?
A: The value was 2%.

Q: And the “Population Mitochondria Different-Phenotype (%)” value [9]?
A: Its value is 50%.

Q: What about the “Population Mitotic Cells (%)” value [9] of the same molecule?
A: Its value is 48%.

Q: And the “Population Normal (%)” value [9]?
A: Its value is 81%.

Q: What about the “Population Pyknosed Nuclei (%)” value [9] of the same molecule?
A: Its value is 36%.

Q: What about the “Population Tubulin-Different-Phenotype (%)” value [9] of the same molecule?
A: Its value is 49%.

Q: And the “Total Cell Count” value [9]?
A: The value was 448.

Q: What about the “Population Apoptotic (%)” value [10] of the same molecule?
A: The value was 26%.

Q: What about the “Population Fragmented Nuclei (%)” value [10] of the same molecule?
A: The value was 4%.

Q: What about the “Population Healthy Nuclei (%)” value [10] of the same molecule?
A: Its value is 70%.

Q: What about the “Population Hoechst High Intensity Objects (%)” value [10] of the same molecule?
A: Its value is 5%.

Q: What about the “Population Membrane Permeable-Phenotype (%)” value [10] of the same molecule?
A: The value was 1%.

Q: What about the “Population Mitochondria Different-Phenotype (%)” value [10] of the same molecule?
A: Its value is 32%.

Q: And the “Population Mitotic Cells (%)” value [10]?
A: Its value is 73%.

Q: And the “Population Normal (%)” value [10]?
A: Its value is 94%.

Q: What about the “Population Pyknosed Nuclei (%)” value [10] of the same molecule?
A: Its value is 25%.

Q: What about the “Population Tubulin-Different-Phenotype (%)” value [10] of the same molecule?
A: Its value is 55%.

Q: What about the “Total Cell Count” value [10] of the same molecule?
A: The value was 315.

Q: What about the “Population Apoptotic (%)” value [11] of the same molecule?
A: Its value is 73%.

Q: And the “Population Fragmented Nuclei (%)” value [11]?
A: The value was 23%.

Q: What about the “Population Healthy Nuclei (%)” value [11] of the same molecule?
A: The value was 30%.

Q: What about the “Population Hoechst High Intensity Objects (%)” value [11] of the same molecule?
A: Its value is 26%.

Q: And the “Population Membrane Permeable-Phenotype (%)” value [11]?
A: Its value is 3%.

Q: And the “Population Mitochondria Different-Phenotype (%)” value [11]?
A: Its value is 96%.

Q: What about the “Population Mitotic Cells (%)” value [11] of the same molecule?
A: Its value is 26%.

Q: And the “Population Normal (%)” value [11]?
A: The value was 73%.

Q: What about the “Population Pyknosed Nuclei (%)” value [11] of the same molecule?
A: The value was 45%.

Q: What about the “Population Tubulin-Different-Phenotype (%)” value [11] of the same molecule?
A: The value was 78%.

Q: What about the “Total Cell Count” value [11] of the same molecule?
A: Its value is 230.

Q: And the “Population Apoptotic (%)” value [12]?
A: The value was 84%.

Q: What about the “Population Fragmented Nuclei (%)” value [12] of the same molecule?
A: Its value is 6%.

Q: What about the “Population Healthy Nuclei (%)” value [12] of the same molecule?
A: The value was 41%.

Q: And the “Population Hoechst High Intensity Objects (%)” value [12]?
A: The value was 11%.

Q: And the “Population Membrane Permeable-Phenotype (%)” value [12]?
A: The value was 0%.

Q: And the “Population Mitochondria Different-Phenotype (%)” value [12]?
A: The value was 98%.

Q: What about the “Population Mitotic Cells (%)” value [12] of the same molecule?
A: Its value is 15%.

Q: And the “Population Normal (%)” value [12]?
A: Its value is 88%.

Q: And the “Population Pyknosed Nuclei (%)” value [12]?
A: The value was 52%.

Q: What about the “Population Tubulin-Different-Phenotype (%)” value [12] of the same molecule?
A: Its value is 71%.

Q: And the “Total Cell Count” value [12]?
A: The value was 204.
